From publication PMC4235008 (Neoplasia (New York, N.Y.), 2014)

System: PC3 xenografts
Assay: PET imaging of PC3 xenografted Nu/Nu mice
Type: in vivo, mouse
Details: 15 MBq injected, 20-minute scan
How it was run: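 Male Nu/Nu mice (4–6 weeks old) got s.c. PC3 cells (1 × 10^6 in PBS, shoulders) or LNCaP cells (2.5 × 10^6 in PBS/Matrigel 1:1, hips). Tumors grew ≥4 weeks to ≥5 mm. Under isoflurane, mice received i.v. 3.7–7.4 MBq 64Cu peptide or 15 MBq [18F]-FDG, on a heated bed. Scans ran 20 min on small-animal PET with 3D MLEM reconstruction. ROI activity was expressed per cm³ as % injected dose.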

`OC[C@H]1OC(O)[C@H]([18F])[C@@H](O)[C@@H]1O` (stereo partly drawn) [[^18F]-FDG, [^18F]-fluoro-2-deoxy-D-glucose] was tested, and the “PC3 tumor [18F]-FDG uptake (PET)” value was “faultless”.
